DNMT1 block: human DNMT1 methyltransferase inhibitors, primary screen, biochemical, molecular beacon, fluorescence, HinP1I cleavage, uHTS; AID 588458, 2011; DNA (cytosine-5)-methyltransferase 1 (Homo sapiens), P26358; inhibition (reported as % activation of signal), % at 10 µM; actives 0.83% (n = 360,000); in the data active means inhibition above about 50%
LMPTP inh: LMPTP phosphatase inhibitors, primary screen, biochemical, fluorescence intensity, uHTS; Low molecular weight phosphotyrosine protein phosphatase (Homo sapiens), P24666; recombinant LMPTP-A, OMFP fluorogenic substrate; inhibition, % at 20 µM; actives 0.22% (n = 360,000);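 active means compounds that cut the enzyme signal by at least half of the control window in the single-dose screen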;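 further: plate controls were DMSO wells with enzyme plus substrate for no effect and substrate without enzyme for full effect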
Target sequence (P24666 whole entry, looked up): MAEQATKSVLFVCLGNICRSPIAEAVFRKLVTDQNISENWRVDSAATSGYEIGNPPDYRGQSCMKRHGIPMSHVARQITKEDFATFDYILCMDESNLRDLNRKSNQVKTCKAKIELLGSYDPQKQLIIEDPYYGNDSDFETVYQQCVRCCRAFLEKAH
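Test system – LMPTP-A enzyme · Amount – LMPTP-A at 0.625 nM final in the reaction · Buffer or medium – Bis-Tris pH 6.0, DTT, detergent · Reagent – OMFP 400 µM · Doses – single 20 µM dose · Schedule – reaction 50 min, room temperature, dark · Detection – fluorescence intensity of OMFP turnover product · Evaluation – percent inhibition versus substrate-only and uninhibited controls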
STEP block: STEP phosphatase inhibitors, primary screen, biochemical, fluorescence intensity, uHTS | actives 0.25% (n = 360,000) | Tyrosine-protein phosphatase non-receptor type 5 (Homo sapiens), P54829 | AID 588621, 2011 | inhibition, % at 20 µM | recombinant STEP, OMFP fluorogenic substrate;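 active means inhibition at 20 µM, scaled per plate between control wells, above about 37%, limit read from the data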;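 further: 0% = DMSO with enzyme and substrate and 100% = substrate only without enzyme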
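material = STEP tyrosine phosphatase | reagent = fluorogenic phosphatase substrate OMFP at 25 µM final | doses = single compound dose of 20 µM, 1% DMSO final | schedule = 20 min reaction, room temperature, in the dark | measured by = fluorescence, 480/540 nm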
SUMO1 PPI mod: modulators of SUMO1 protein-protein interactions, primary screen, biochemical, uHTS; actives 0.33% (n = 360,000); inhibition, % at 20 µM; AID 602429, 2012; SUMO1 binding to a labelled peptide, TR-FRET, 1 h; in the data active means inhibition above about 37%
Target sequence (P63165 whole entry, looked up): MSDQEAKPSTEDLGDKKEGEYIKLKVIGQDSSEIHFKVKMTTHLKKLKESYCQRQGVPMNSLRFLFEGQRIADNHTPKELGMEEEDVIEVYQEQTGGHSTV
Scp-1 inhibitor: Scp-1 phosphatase inhibitors, primary screen, biochemical, colorimetric, uHTS; Carboxy-terminal domain RNA polymerase II polypeptide A small phosphatase 1 (Homo …; Recombinant Scp1, phosphopeptide, malachite green phosphate absorbance; inhibition, % at 20 µM; actives 0.88% (n = 340,000);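 active means inhibition above about 50% at 20 µM, limit read from the data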;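 further: plate controls were DMSO wells with enzyme for no effect and wells lacking enzyme for full effect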
Target sequence (Q9GZU7 76-261 limits assumed): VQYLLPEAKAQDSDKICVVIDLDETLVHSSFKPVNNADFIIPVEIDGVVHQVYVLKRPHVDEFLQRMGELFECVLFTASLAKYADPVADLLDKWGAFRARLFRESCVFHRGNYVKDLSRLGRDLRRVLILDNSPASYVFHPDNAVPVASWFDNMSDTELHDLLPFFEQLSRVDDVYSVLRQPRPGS
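Test system: SCP-1 phosphatase catalytic domain, residues 76-261 | Compound dosing: One concentration, 20 µM, with 1.0% DMSO | Schedule: 45 min room-temperature reaction, 5 min colour, 30 min stabiliser | Detection: Absorbance at 630 nm | Read-out basis: % inhibition of SCP-1 phosphate liberation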
Scp-1 conf: Scp-1 phosphatase inhibitors, retest, confirmation, biochemical, colorimetric, single concentration; actives 61% (n = 2,500); shares compounds with Scp-1 inhibitor; recombinant SCP-1 catalytic domain, phosphate release, malachite green absorbance; inhibition, % at 20 µM;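 further: plate controls were DMSO with enzyme for no effect and buffer wells lacking enzyme for full effect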
Scp-1 MG ctr: colorimetric readout interference by compounds, confirmation, artefact control for Scp-1 inhibitor project, biochemical, single concentration; apparent inhibition (interference), % at 20 µM; Colorimetric interference counterscreen, malachite green absorbance 630 nm; 2,500 tested, under 10 active; shares compounds with Scp-1 inhibitor;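 further: compounds added after enzyme reaction finished so only phosphate colour detection is probed; plate controls were DMSO wells with completed Scp-1 reaction for no effect and substrate wells lacking enzyme for full effect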
Scp1 DSF: Scp-1 binding by thermal shift, confirmation, orthogonal assay for Scp-1 inhibitor project, biophysical, differential scanning fluorimetry | shares compounds with Scp-1 inhibitor | thermal shift relative to vanadate control, % at 40 µM | AID 540329, 2011 | Recombinant SCP1, Sypro Orange thermal shift Tm | actives 25% (n = 1,500);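 active means substances whose mean melting-temperature shift, as a percentage of the reference inhibitor's shift, reaches about 5.3%, limit read from the data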;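 further: 0% = Tm of DMSO wells and 100% = Tm with sodium orthovanadate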
An asterisk follows results filed as active; . = not tested or not shown. Rows were chosen to be rich in hits. Some 1.7% of all compounds tested hit in one or more screens of this group.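 How the source made its calls, unless noted: active means inhibition of at least 30% at 20 µM; inactive means the rest.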

SMILES	DNMT1 block	LMPTP inh	STEP block	SUMO1 PPI mod	Scp-1 inhibitor	Scp-1 conf	Scp-1 MG ctr	Scp1 DSF
COc1ccc(NC(=O)N(C)C[C@H]2Oc3ccc(NS(=O)(=O)c4c(C)noc4C)cc3C(=O)N([C@H](C)CO)C[C@@H]2C)cc1	12	-1	-2	2	58*	10	-17	.
Cc1ccc(-c2nc3ccc(Br)cn3c2Cc2cccc(F)c2)cc1	9	1	-1	2	.	.	.	.
CC(C)CN(C(=O)C1CCC1)c1c(N)n(Cc2ccccc2)c(=O)[nH]c1=O	3	-1	-5	-15	2	.	.	.
CN(CCO)c1cccc2c1S(=O)(=O)N[C@H](Cc1ccccc1)CO2	.	-1	.	-2	.	.	.	.
Cn1c(SCC(=O)c2ccc(O)c(O)c2)nnc1-c1cccs1	10	21	15	15	67*	50*	-9	3
CCn1c(=O)cc(OCC(=O)NCc2ccc(C)o2)c2ccccc21	-8	2	2	3	-6	.	.	.
CCOC(=O)N1CCN(C(=O)C[C@@H]2C[C@@]3(C(=O)OCC)CCC=C3N(Cc3ccc(Cl)cc3Cl)C2=O)CC1	.	-1	.	6	.	.	.	.
CSc1ccc(S(=O)(=O)NCC(=O)OCC(=O)N(C)C2CCCCC2)cc1[N+](=O)[O-]	1	0	2	-36	7	.	.	.
O=C(COc1ccc2oc(-c3ccccc3)cc(=O)c2c1)NCc1ccco1	17	8	0	6	82*	59*	-12	-6
O=C(Nc1ccccc1)C1CCCN1C(=O)NCc1ccccc1 (centres undefined)	1	1	-4	4	-6	.	.	.
CCCc1ccc(C(=O)NNc2cc(Cl)ccc2Cl)cc1	4	4	-2	0	-11	.	.	.
COc1ccccc1NC(C)=[N+](C)CCNS(=O)(=O)c1ccc(Cl)cc1	1	-1	0	3	96*	81*	-15	-9
CC(C)S(=O)(=O)C1=NSC2=NC(=O)/C(=C\c3ccc(-c4cccc(C(=O)O)c4)o3)C(=N)N21	35	2	3	9	65*	68*	-7	5
O=C(CSc1nnc(CNC(=O)c2c(F)cccc2Cl)o1)NCc1ccc(F)cc1	2	0	1	-2	4	.	.	.
COc1ccc(OC)c(Cc2nnc(CCC(=O)NCc3nc4ccccc4s3)o2)c1	-3	0	1	3	63*	-18	-13	.
CCN1C(=O)[C@@H]2[C@@H](c3ccc(SC4CCCCC4)c(OC)c3)N3CCCC[C@@]3(C(=O)OC)[C@@H]2C1=O	-18	3	-1	-6	53*	-2	-7	.
CCCOCC(O)CCc1n[nH]c(=S)n1-c1ccccc1 (centres undefined)	8	1	-1	-2	60*	-7	-6	.
O=C(COC(=O)c1ccc(S(=O)(=O)NCc2ccco2)cc1)Nc1ccc(Cl)cn1	40	9	4	9	60*	64*	-11	6.4*
Cc1cc(Br)ccc1OCC(=O)NNC(=O)c1ccc(NC(=O)C2CC2)cc1	12	5	-1	-1	61*	9	-10	.
Nc1ncnc2c1ncn2[C@@H]1O[C@H](C(=O)N[C@H]2c3ccccc3C[C@H]2O)[C@@H](O)[C@H]1O	5	-1	2	1	.	.	.	.
